Laboratory results from ChEMBL document CHEMBL6078712, “Triterpenoid phthalimides as selective anti-cancer agents targeting mitochondrial apoptosis” (Eur J Med Chem, 2025).

Key:
CCRF-CEM = assay: Cytotoxicity against human CCRF-CEM cells assessed as inhibition of cell growth incubated for 72 hrs by MTS assay; type: functional, cell-based
Summary of the method: (§1)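 MTS assay on eight human cancer lines and two non-tumour fibroblast lines. IC50 is the concentration that inhibits cell growth by 50 %. SD typically up to 15 % of the mean.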

CEM-DNR = assay: Cytotoxicity against human CEM-DNR cells assessed as inhibition of cell growth incubated for 72 hrs by MTS assay; type: functional, cell-based; summary of the method: as §1
HCT-116 = assay: Cytotoxicity against human HCT-116 cells assessed as inhibition of cell growth incubated for 72 hrs by MTS assay; type: functional, cell-based; details: HCT-116, 72 h; summary of the method: as §1
HCT 116 TP53(-/-) = assay: Cytotoxicity against human HCT116-p53-null cells assessed as inhibition of cell growth incubated for 72 hrs by MTS assay; type: functional, cell-based; summary of the method: as §1
K562 = assay: Cytotoxicity against human K562 cells assessed as inhibition of cell growth incubated for 72 hrs by MTS assay; type: functional, cell-based; details: K562, 72 h; summary of the method: as §1
[1] = Cytotoxicity against human K562-Tax cells assessed as inhibition of cell growth incubated for 72 hrs by MTS assay; type: functional, cell-based; summary of the method: as §1
A549 = assay: Cytotoxicity against human A549 cells assessed as inhibition of cell growth incubated for 72 hrs by MTS assay; type: functional, cell-based; details: A549, 72 h; summary of the method: as §1
U2OS = assay: Cytotoxicity against human U2OS cells assessed as inhibition of cell growth incubated for 72 hrs by MTS assay; type: functional, cell-based; summary of the method: as §1
[2] = Cytotoxicity against human BJ cells assessed as inhibition of cell growth incubated for 72 hrs by MTS assay; type: toxicity, cell-based; summary of the method: as §1
[3] = Cytotoxicity against human MRC5 cells assessed as inhibition of cell growth incubated for 72 hrs by MTS assay; type: toxicity, cell-based; summary of the method: as §1

## COC(=O)c1ccc([C@@H]2CC[C@]3(CO)CC[C@]4(C)[C@H](CC[C@@H]5[C@@]6(C)CC[C@H](O)C(C)(C)[C@@H]6CC[C@]54C)[C@@H]23)cc1C(=O)OC
CCRF-CEM
  IC50: > 50 µM
CEM-DNR
  IC50: 19.7 µM
HCT-116
  IC50: > 50 µM
HCT 116 TP53(-/-)
  IC50: > 50 µM
K562
  IC50: > 50 µM
[1]
  IC50: 10.3 µM
A549
  IC50: > 50 µM
U2OS
  IC50: > 50 µM
[2]
  IC50 at 72 h: > 50 µM
[3]
  IC50 at 72 h: > 50 µM

## CC(=O)O[C@H]1CC[C@]2(C)[C@H]3CC[C@@H]4[C@H]5[C@H](c6cc7c(c(-c8ccccc8)c6)C(=O)NC7=O)CC[C@]5(CO)CC[C@@]4(C)[C@]3(C)CC[C@H]2C1(C)C
CCRF-CEM
  IC50: > 50 µM
CEM-DNR
  IC50: > 50 µM
HCT-116
  IC50: > 50 µM
HCT 116 TP53(-/-)
  IC50: > 50 µM
K562
  IC50: > 50 µM
[1]
  IC50: > 50 µM
A549
  IC50: > 50 µM
U2OS
  IC50: > 50 µM
[2]
  IC50 at 72 h: > 50 µM
[3]
  IC50 at 72 h: > 50 µM

## Cc1cc([C@@H]2CC[C@]3(C(=O)O)CC[C@]4(C)[C@H](CC[C@@H]5[C@@]6(C)CC[C@H](O)C(C)(C)[C@@H]6CC[C@]54C)[C@@H]23)cc2c1C(=O)NC2=O
CCRF-CEM
  IC50: 7.97 µM
CEM-DNR
  IC50: 8.76 µM
HCT-116
  IC50: 25.9 µM
HCT 116 TP53(-/-)
  IC50: 27.2 µM
K562
  IC50: > 50 µM
[1]
  IC50: 7.2 µM
A549
  IC50: > 50 µM
U2OS
  IC50: 24.8 µM
[2]
  IC50 at 72 h: > 50 µM
[3]
  IC50 at 72 h: 34.3 µM

## CC(=O)O[C@H]1CC[C@]2(C)[C@H]3CC[C@@H]4[C@H]5[C@H](c6ccc7c(c6)C(=O)NC7=O)CC[C@]5(CO)CC[C@@]4(C)[C@]3(C)CC[C@H]2C1(C)C
CCRF-CEM
  IC50: 14 µM
CEM-DNR
  IC50: 9.21 µM
HCT-116
  IC50: 19.7 µM
HCT 116 TP53(-/-)
  IC50: 21.8 µM
K562
  IC50: 36 µM
[1]
  IC50: 7.43 µM
A549
  IC50: > 50 µM
U2OS
  IC50: 34.5 µM
[2]
  IC50 at 72 h: > 50 µM
[3]
  IC50 at 72 h: 28.5 µM

## CC1(C)[C@@H](O)CC[C@]2(C)[C@H]3CC[C@@H]4[C@H]5[C@H](c6cc(C#N)c(C#N)c(-c7ccccc7)c6)CC[C@]5(C(=O)O)CC[C@@]4(C)[C@]3(C)CC[C@@H]12
CCRF-CEM
  IC50: 5.99 µM
CEM-DNR
  IC50: 13.7 µM
HCT-116
  IC50: 26 µM
HCT 116 TP53(-/-)
  IC50: 31.6 µM
K562
  IC50: 27.8 µM
[1]
  IC50: 7 µM
A549
  IC50: 20.7 µM
U2OS
  IC50: 19.2 µM
[2]
  IC50 at 72 h: 36.2 µM
[3]
  IC50 at 72 h: 25.7 µM

## CC1(C)[C@@H](O)CC[C@]2(C)[C@H]3CC[C@@H]4[C@H]5[C@H](c6cc7c(c(-c8ccccc8)c6)C(=O)N(c6ccc(C#N)cc6)C7=O)CC[C@]5(C(=O)O)CC[C@@]4(C)[C@]3(C)CC[C@@H]12
CCRF-CEM
  IC50: 14.2 µM
CEM-DNR
  IC50: > 50 µM
HCT-116
  IC50: > 50 µM
HCT 116 TP53(-/-)
  IC50: > 50 µM
K562
  IC50: > 50 µM
[1]
  IC50: > 50 µM
A549
  IC50: > 50 µM
U2OS
  IC50: > 50 µM
[2]
  IC50 at 72 h: > 50 µM
[3]
  IC50 at 72 h: > 50 µM

## CC1(C)[C@@H](O)CC[C@]2(C)[C@H]3CC[C@@H]4[C@H]5[C@H](c6cc7c(c(-c8ccccc8)c6)C(=O)NC7=O)CC[C@]5(C(=O)O)CC[C@@]4(C)[C@]3(C)CC[C@@H]12
CCRF-CEM
  IC50: 7.18 µM
CEM-DNR
  IC50: 9.65 µM
HCT-116
  IC50: 7.22 µM
HCT 116 TP53(-/-)
  IC50: 7.43 µM
K562
  IC50: 7.58 µM
[1]
  IC50: 10.4 µM
A549
  IC50: 6.39 µM
U2OS
  IC50: 9.82 µM
[2]
  IC50 at 72 h: 34.5 µM
[3]
  IC50 at 72 h: 32.4 µM

## CC1(C)[C@@H](O)CC[C@]2(C)[C@H]3CC[C@@H]4[C@H]5[C@H](c6ccc7c(c6)C(=O)N(c6ccccc6)C7=O)CC[C@]5(C(=O)O)CC[C@@]4(C)[C@]3(C)CC[C@@H]12
CCRF-CEM
  IC50: 7.93 µM
CEM-DNR
  IC50: 19.9 µM
HCT-116
  IC50: 31.1 µM
HCT 116 TP53(-/-)
  IC50: 37.8 µM
K562
  IC50: > 50 µM
[1]
  IC50: 14.3 µM
A549
  IC50: 34.2 µM
U2OS
  IC50: 24.9 µM
[2]
  IC50 at 72 h: > 50 µM
[3]
  IC50 at 72 h: 31 µM
